ChEMBL document CHEMBL1155897, “Structure-antitussive activity relationships of naltrindole derivatives. Identification of novel and potent antitussive agents” (J Med Chem, 2008)
Active and inactive are the calls of the source. The rule behind the calls is not given here.

What was measured:
Rattus norvegicus [1] = assay: Antitussive activity in po dosed Sprague-Dawley rat assessed as reduction in number of capsaicin-induced coughs; assay type: functional
[2] = target: T1, Kappa-type opioid receptor (Mus musculus, UniProt P33534); assay: Antagonist activity at kappa opioid receptor in electrically-induced ddY mouse vas deferens assessed as effect on U50,488H-induced inhibition of electrically-stimulated contraction at 100 uM; assay type: functional, tissue-based; settings: read-out: pA2 (converted)
Method in brief: (§1)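 Vas deferens from male ddy mice was mounted in a Magnus tube at 37 °C in Krebs-Henseleit gassed with 95% O2/5% CO2 and electrically stimulated. Antagonist was added 20 min before cumulative agonist: DPDPE (δ), U-50,488H (κ) or morphine (µ). Dose ratio is the agonist IC50 with versus without antagonist, as mean of N=4. pA2 = −log([B]/(dose ratio − 1)).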

[3] = Displacement of [3H]NTI from delta opioid receptor in Hartley guinea pig brain membrane; assay type: cell membranes, Cavia porcellus
Method in brief: (§2)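 Brains from 4-week male Hartley guinea pigs were split into forebrain (µ, δ) and cerebellum (κ). Membranes were homogenised in 50 mM Tris-HCl pH 7.4 and held 1 h at 4 °C to remove endogenous ligands.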

Mu-type opioid receptor [4] = target: T2, Mu-type opioid receptor (Cavia porcellus, UniProt P97266); assay: Displacement of [3H]DAMGO from mu opioid receptor in Hartley guinea pig brain membrane; assay type: cell membranes; method in brief: as §2
[5] = target: T3, Kappa-type opioid receptor (Cavia porcellus, UniProt P41144); assay: Displacement of […] from kappa opioid receptor in Hartley guinea pig brain membrane; assay type: cell membranes
Cavia porcellus [6] = species: Cavia porcellus; assay: Selectivity for delta opioid receptor over mu opioid receptor in Hartley guinea pig brain membrane; assay type: cell membranes
Cavia porcellus [7] = species: Cavia porcellus; assay: Selectivity for delta opioid receptor over kappa opioid receptor in Hartley guinea pig brain membrane; assay type: cell membranes
[8] = target: Delta-type opioid receptor (Homo sapiens) (UniProt P41143); assay: Agonist activity at human delta opioid receptor expressed in CHO cells assessed as stimulation of [35S]GTPgammaS binding at 1 uM relative to DPDPE; assay type: functional, cell-based
Method in brief: (§3)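 Compound was preincubated 20 min at 30 °C, then 60 min with SPA beads. 0.3 nM [35S]GTPγS was added for 30 min.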

[9] = target: Mu-type opioid receptor (Homo sapiens) (UniProt P35372); assay: Agonist activity at human mu opioid receptor expressed in CHO cells assessed as stimulation of [35S]GTPgammaS binding at 1 uM relative to DAMGO; assay type: functional, cell-based; method in brief: as §3
[10] = target: Kappa-type opioid receptor (Homo sapiens) (UniProt P41145); assay: Agonist activity at human kappa opioid receptor expressed in HEK293 cells assessed as stimulation of [35S]GTPgammaS binding at 1 uM relative to U69,593; assay type: functional, cell-based; method in brief: as §3
Rattus norvegicus [11] = assay: Antitussive activity in ip dosed Sprague-Dawley rat assessed as reduction in number of capsaicin-induced coughs; assay type: functional
[12] = Binding affinity to guinea pig delta opioid receptor; set-up: species or system Cavia porcellus; method in brief: as §2
Mu-type opioid receptor [13] = target: T2, Mu-type opioid receptor; assay: Binding affinity to guinea pig mu opioid receptor; method in brief: as §2
Rattus norvegicus [14] = assay: Effect on Sprague-Dawley rat capsaicin-induced cough nodel assessed as increase in number of coughs at 10 mg/kg, sc; assay type: functional, organism-based; set-up: dose 10 mg/kg
Mu-type opioid receptor [15] = target: T4, Mu-type opioid receptor (Mus musculus, UniProt P42866); assay: Antagonist activity at mu opioid receptor in electrically-induced ddY mouse vas deferens assessed as effect on morphine-induced inhibition of electrically-stimulated contraction at 30 uM; assay type: functional, tissue-based; settings: read-out: pA2 (converted); method in brief: as §1
[16] = target: T1, Kappa-type opioid receptor; assay: Antagonist activity at kappa opioid receptor in electrically-induced ddY mouse vas deferens assessed as effect on U50,488H-induced inhibition of electrically-stimulated contraction at 30 uM; assay type: functional, tissue-based; settings: read-out: pA2 (converted); method in brief: as §1
[17] = target: T5, Delta-type opioid receptor (Mus musculus, UniProt P32300); assay: Antagonist activity at delta opioid receptor in electrically-induced ddY mouse vas deferens assessed as effect on DPDPE-induced inhibition of electrically-stimulated contraction at 10 uM; assay type: functional, tissue-based; settings: read-out: pA2 (converted); method in brief: as §1
[18] = target: T1, Kappa-type opioid receptor; assay: Antagonist activity at kappa opioid receptor in electrically-induced ddY mouse vas deferens assessed as effect on U50,488H-induced inhibition of electrically-stimulated contraction at 10 uM; assay type: functional, tissue-based; settings: read-out: pA2 (converted); method in brief: as §1
[19] = target: T5, Delta-type opioid receptor; assay: Antagonist activity at delta opioid receptor in electrically-induced ddY mouse vas deferens assessed as effect on DPDPE-induced inhibition of electrically-stimulated contraction at 100 uM; assay type: functional, tissue-based; settings: read-out: pA2 (converted); method in brief: as §1
Mu-type opioid receptor [20] = target: T4, Mu-type opioid receptor; assay: Antagonist activity at mu opioid receptor in electrically-induced ddY mouse vas deferens assessed as effect on […]-induced inhibition of electrically-stimulated contraction at 10 uM; assay type: functional, tissue-based; settings: read-out: pA2 (converted)
[21] = target: T3, Kappa-type opioid receptor; assay: Binding affinity to guinea pig kappa opioid receptor; method in brief: as §2
[22] = target: T5, Delta-type opioid receptor; assay: Antagonist activity at delta opioid receptor in electrically-induced ddY mouse vas deferens assessed as effect on DPDPE-induced inhibition of electrically-stimulated contraction at 30 uM; assay type: functional, tissue-based; settings: read-out: pA2 (converted); method in brief: as §1

T4 sequence (P42866 whole entry): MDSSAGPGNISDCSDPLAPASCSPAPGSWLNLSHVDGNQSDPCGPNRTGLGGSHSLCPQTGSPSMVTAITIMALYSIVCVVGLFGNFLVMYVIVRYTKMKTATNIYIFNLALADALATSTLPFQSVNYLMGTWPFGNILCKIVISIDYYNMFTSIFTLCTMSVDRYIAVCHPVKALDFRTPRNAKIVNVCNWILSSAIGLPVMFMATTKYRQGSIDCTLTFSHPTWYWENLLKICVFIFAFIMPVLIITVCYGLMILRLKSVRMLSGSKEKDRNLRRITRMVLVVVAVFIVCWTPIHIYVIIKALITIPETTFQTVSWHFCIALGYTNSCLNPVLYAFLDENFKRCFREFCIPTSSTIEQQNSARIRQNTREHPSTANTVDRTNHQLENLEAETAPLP
Sequence of Mu-type opioid receptor (Homo sapiens) (P35372 whole entry): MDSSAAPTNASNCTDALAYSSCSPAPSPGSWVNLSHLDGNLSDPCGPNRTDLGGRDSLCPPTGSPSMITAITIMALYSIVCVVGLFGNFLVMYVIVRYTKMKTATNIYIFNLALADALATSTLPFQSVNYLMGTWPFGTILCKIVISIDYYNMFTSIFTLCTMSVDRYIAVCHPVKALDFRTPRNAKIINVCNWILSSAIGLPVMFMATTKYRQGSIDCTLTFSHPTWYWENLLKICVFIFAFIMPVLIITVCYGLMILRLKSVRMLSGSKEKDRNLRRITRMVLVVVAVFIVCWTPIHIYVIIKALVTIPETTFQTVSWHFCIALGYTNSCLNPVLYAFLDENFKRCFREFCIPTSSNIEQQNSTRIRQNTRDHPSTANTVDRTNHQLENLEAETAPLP
T2 sequence (P97266 whole entry): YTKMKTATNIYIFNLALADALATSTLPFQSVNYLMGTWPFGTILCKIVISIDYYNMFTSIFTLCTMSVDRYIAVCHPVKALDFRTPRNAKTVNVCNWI
T3 sequence (P41144 whole entry): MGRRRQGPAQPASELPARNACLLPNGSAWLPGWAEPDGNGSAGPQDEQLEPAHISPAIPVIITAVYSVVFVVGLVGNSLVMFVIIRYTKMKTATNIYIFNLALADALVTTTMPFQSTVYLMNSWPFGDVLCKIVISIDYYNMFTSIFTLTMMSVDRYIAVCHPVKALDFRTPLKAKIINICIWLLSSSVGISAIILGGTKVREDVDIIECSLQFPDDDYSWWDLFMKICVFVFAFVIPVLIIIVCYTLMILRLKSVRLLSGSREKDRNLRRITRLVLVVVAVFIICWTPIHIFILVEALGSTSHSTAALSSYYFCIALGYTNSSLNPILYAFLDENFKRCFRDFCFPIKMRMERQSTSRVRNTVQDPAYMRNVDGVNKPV
T1 sequence (P33534 whole entry): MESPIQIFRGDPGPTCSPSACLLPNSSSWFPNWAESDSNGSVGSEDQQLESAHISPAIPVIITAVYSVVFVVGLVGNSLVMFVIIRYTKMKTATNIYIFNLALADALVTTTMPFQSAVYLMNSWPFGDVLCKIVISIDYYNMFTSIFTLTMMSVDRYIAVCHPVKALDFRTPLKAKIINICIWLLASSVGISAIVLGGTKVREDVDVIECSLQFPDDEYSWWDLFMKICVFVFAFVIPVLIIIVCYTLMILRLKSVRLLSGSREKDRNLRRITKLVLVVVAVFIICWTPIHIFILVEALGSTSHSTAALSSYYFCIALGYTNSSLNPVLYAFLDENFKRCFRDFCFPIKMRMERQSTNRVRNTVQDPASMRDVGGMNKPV
Sequence of Kappa-type opioid receptor (Homo sapiens) (P41145 whole entry): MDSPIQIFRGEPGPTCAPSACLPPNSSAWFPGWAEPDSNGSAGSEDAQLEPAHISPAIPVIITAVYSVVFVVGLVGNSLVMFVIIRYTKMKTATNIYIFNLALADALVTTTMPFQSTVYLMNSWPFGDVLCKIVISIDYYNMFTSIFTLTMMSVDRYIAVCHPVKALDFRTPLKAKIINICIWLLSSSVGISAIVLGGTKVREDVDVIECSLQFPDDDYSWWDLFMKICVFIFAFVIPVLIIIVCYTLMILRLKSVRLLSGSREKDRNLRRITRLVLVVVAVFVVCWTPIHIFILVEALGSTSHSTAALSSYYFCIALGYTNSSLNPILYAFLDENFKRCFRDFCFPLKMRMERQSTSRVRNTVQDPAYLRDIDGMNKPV
T5 sequence (P32300 whole entry): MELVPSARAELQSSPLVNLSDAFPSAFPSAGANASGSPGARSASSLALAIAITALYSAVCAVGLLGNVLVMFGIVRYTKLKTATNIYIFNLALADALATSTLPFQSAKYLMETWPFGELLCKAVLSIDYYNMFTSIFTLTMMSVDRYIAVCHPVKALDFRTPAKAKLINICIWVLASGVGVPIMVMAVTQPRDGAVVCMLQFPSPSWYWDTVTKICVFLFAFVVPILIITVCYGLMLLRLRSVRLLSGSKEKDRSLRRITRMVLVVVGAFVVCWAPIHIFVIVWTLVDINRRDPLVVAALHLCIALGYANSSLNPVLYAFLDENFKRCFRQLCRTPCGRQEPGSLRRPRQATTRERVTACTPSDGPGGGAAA
Sequence of Delta-type opioid receptor (Homo sapiens) (P41143 whole entry): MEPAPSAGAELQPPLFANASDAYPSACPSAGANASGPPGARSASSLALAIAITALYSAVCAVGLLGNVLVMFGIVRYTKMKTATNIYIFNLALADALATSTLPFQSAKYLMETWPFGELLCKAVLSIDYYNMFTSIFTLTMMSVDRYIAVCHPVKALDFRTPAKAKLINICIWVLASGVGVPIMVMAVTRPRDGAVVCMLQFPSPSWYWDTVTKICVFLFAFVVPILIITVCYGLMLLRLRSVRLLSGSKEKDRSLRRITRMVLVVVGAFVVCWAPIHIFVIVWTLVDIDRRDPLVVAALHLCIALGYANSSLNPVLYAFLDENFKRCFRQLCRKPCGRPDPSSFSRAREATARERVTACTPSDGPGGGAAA

Structure (SMILES) | Ki [3] [nM] | Ki (Mu-type opioid receptor [4]) [nM] | Ki [5] [nM] | Selectivity ratio (Cavia porcellus [6]) | Selectivity ratio (Cavia porcellus [7]) | Activity [8] [%] | Activity [9] [%] | Activity [10] [%] | ED50 (Rattus norvegicus [11]) [mg/kg] | other results
COc1ccc2c3c1O[C@H]1c4c(c5cccc6c5n4CCC6)C[C@@]4(O)[C@@H](C2)N(CC2CC2)CC[C@]314.CS(=O)(=O)O | 79 | > 3670 | 3290 | > 46 | 42 | 47 | -1 | 8 |  | ED50 (Rattus norvegicus [1]): 0.0064 mg/kg; Kb [2]: 67.6 nM
CCCn1c2c(c3ccccc31)C[C@@]1(O)[C@H]3Cc4ccc(OC)c5c4[C@@]1(CCN3CC1CC1)[C@H]2O5 |  |  |  |  |  |  |  |  | 0.0148 | 
Oc1ccc2c3c1O[C@H]1c4[nH]c5ccccc5c4C[C@@]4(O)[C@@H](C2)N(CC2CC2)CC[C@]314 [NALTRINDOLE] | 0.135 | 12.7 | 7.44 | 94 | 55 | -3 | 5 | 12 |  | ED50 (Rattus norvegicus [1]): 1.83 mg/kg; Ki [12]: 0.217 nM; Ki (Mu-type opioid receptor [13]): 27 nM
COc1ccc2c3c1O[C@H]1c4c(c5cccc(C)c5n4C)C[C@@]4(O)[C@@H](C2)N(CC2CC2)CC[C@]314 |  |  |  |  |  |  |  |  | 0.00635 | 
CN1CC[C@]2(c3cccc(O)c3)Cc3nc4ccccc4cc3C[C@H]2C1 (relative stereo) |  |  |  |  |  |  |  |  |  | Activity (Rattus norvegicus [14]): Active
Oc1ccc2c3c1O[C@H]1c4c(c5cccc6c5n4CC6)C[C@@]4(O)[C@@H](C2)N(CC2CC2)CC[C@]314 | 0.295 | 23.2 | 7.99 | 79 | 27 | 26 | 0 | 3 |  | Kb (Mu-type opioid receptor [15]): 15.8 nM; Kb [16]: 7.94 nM
COc1ccc2c3c1O[C@H]1c4c(c5cccc6c5n4CCCC6)C[C@@]4(O)[C@@H](C2)N(CC2CC2)CC[C@]314 | 274 | > 3670 | 3340 | > 13 | 12 | 45 | -1 | 11 |  | Kb [17]: 295 nM; Kb [18]: 17 nM
CCn1c2c(c3cccc(C)c31)C[C@@]1(O)[C@H]3Cc4ccc(OC)c5c4[C@@]1(CCN3CC1CC1)[C@H]2O5 | 218 | > 3670 | 4650 | > 17 | 21 | 47 | 1 | 21 | 0.00179 | 
Oc1ccc2c3c1O[C@H]1c4[nH]c5c6c(ccc5c4C[C@@]4(O)[C@@H](C2)N(CC2CC2)CC[C@]314)CCCC6 | 6.32 | 200 | 52 | 32 | 8.2 | 19 | -1 | 33 |  | Kb [19]: 23.4 nM; Kb [2]: 1660 nM
Cn1c2c(c3ccccc31)C[C@@]1(O)[C@H]3Cc4ccc(O)c5c4[C@@]1(CCN3CC1CC1)[C@H]2O5 |  |  |  |  |  |  |  |  | 0.204 | 
Oc1ccc2c3c1O[C@H]1c4c(c5cccc6c5n4CCCC6)C[C@@]4(O)[C@@H](C2)N(CC2CC2)CC[C@]314 | 2.26 | 113 | 40 | 50 | 18 | 20 | -1 | 32 | 0.0123 | Kb (Mu-type opioid receptor [20]): 18.2 nM; Kb [18]: 51.3 nM
COc1ccc2c3c1O[C@H]1c4[nH]c5ccccc5c4C[C@@]4(O)[C@@H](C2)N(CC2CC2)CC[C@]314 |  |  |  |  |  |  |  |  |  | Ki [12]: 6.57 nM; Ki (Mu-type opioid receptor [13]): 2510 nM; Ki [21]: 3910 nM
Oc1ccc2c3c1O[C@H]1c4c(c5cccc6c5n4CCC6)C[C@@]4(O)[C@@H](C2)N(CC2CC2)CC[C@]314 | 0.673 | 60.6 | 15.1 | 90 | 22 | -2 | 1 | 26 |  | Kb [22]: 0.794 nM; Kb (Mu-type opioid receptor [15]): 12.6 nM; Kb [16]: 27.5 nM
